How the values were obtained:
Liver microsome [1] = assay: Drug metabolism in beagle dog liver microsomes assessed as 1alpha-hydroxylcinobufagin formation at 100 uM at 37 degC after 30 mins by UFLC-ESI-MS analysis in presence of NADPH-generating system; assay type: ADME, Canis lupus familiaris; details: 0.5 h
Procedure, shortened: (§1)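 Liver microsomes (0.3 mg protein/ml) incubated with 100 µM substrate at 37°C for 30 min, in 100 mM potassium phosphate pH 7.4 with NADPH-generating system (1 mM NADP+, 10 mM glucose 6-phosphate, 1 unit/ml G6PDH, 4 mM MgCl2). Acetonitrile ≤1% final. Stopped with ice-cold acetonitrile and centrifuged. Metabolites identified by UFLC-ESI-MS and quantified by UFLC-DAD at 294 nm against authentic standard curves.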

Liver microsome [2] = assay: Drug metabolism in human liver microsomes assessed as 1alpha-hydroxylcinobufagin formation at 100 uM at 37 degC after 30 mins by UFLC-ESI-MS analysis in presence of NADPH-generating system; assay type: ADME; details: 0.5 h
Procedure, shortened: (§2)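 CB (100 µM; acetonitrile ≤1% final) was incubated with pooled HLM (0.3 mg/ml) plus NADPH-generating system (1 mM NADP+, 10 mM glucose 6-phosphate, 1 unit/ml G6PDH, 4 mM MgCl2) in pH 7.4 phosphate buffer at 37°C for 30 min. Products were identified by UFLC-ESI-MS and quantified by UFLC-DAD at 294 nm.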

Liver microsome [3] = assay: Drug metabolism in human liver microsomes assessed as 5beta-hydroxylcinobufagin formation at 100 uM at 37 degC after 30 mins by UFLC-ESI-MS analysis in presence of NADPH-generating system; assay type: ADME; details: 0.5 h; procedure, shortened: as §2
Liver microsome [4] = assay: Drug metabolism in human liver microsomes assessed as 1alpha-hydroxylcinobufagin formation at 100 uM at 37 degC after 30 mins […] in presence of 1 uM ketoconazole CYP3A4 inhibitor; assay type: ADME; details: 0.5 h
Liver microsome [5] = assay: Drug metabolism in human liver microsomes assessed as 1alpha-hydroxylcinobufagin formation at 100 uM at 37 degC after 30 mins […] in presence of 2.5 uM 8-methoxypsoralen CYP2A6 inhibitor; assay type: ADME; details: 0.5 h
Liver microsome [6] = assay: Drug metabolism in human liver microsomes assessed as 5beta-hydroxylcinobufagin formation at 100 uM at 37 degC after 30 mins […] in presence of 50 uM triethylenethiophosphoramide CYP2B6 inhibitor; assay type: ADME; details: 0.5 h
Liver microsome [7] = assay: Drug metabolism in human liver microsomes assessed as 5beta-hydroxylcinobufagin formation at 100 uM at 37 degC after 30 mins by UFLC-ESI-MS analysis in presence of 2 uM montelukast CYP2C8 inhibitor; assay type: ADME; details: 0.5 h
Procedure, shortened: (§3)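 Pooled human liver microsomes (10 donors, both sexes) in 100 mM potassium phosphate pH 7.4 were incubated with CB and a selective P450 inhibitor. Reaction was started with NADPH-generating system after 3 min preincubation at 37°C and stopped with ice-cold acetonitrile. Hydroxylated products were quantified by UFLC-DAD at 294 nm; three experiments in duplicate.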

Liver microsome [8] = assay: Drug metabolism in human liver microsomes assessed as 5beta-hydroxylcinobufagin formation at 100 uM at 37 degC after 30 mins by UFLC-ESI-MS analysis in presence of 20 uM omeprazole CYP2C19 inhibitor; assay type: ADME; details: 0.5 h; procedure, shortened: as §3
Liver microsome [9] = assay: Drug metabolism in human liver microsomes assessed as 1alpha-hydroxylcinobufagin formation at 100 uM at 37 degC after 30 mins by UFLC-ESI-MS analysis in presence of 10 uM quinidine CYP2D6 inhibitor; assay type: ADME; details: 0.5 h; procedure, shortened: as §3
Liver microsome [10] = assay: Drug metabolism in beagle dog liver microsomes assessed as 1alpha-hydroxylcinobufagin formation at 100 uM at 37 degC after 30 mins by UFLC-ESI-MS analysis in presence of 10 uM furafylline CYP1A2 inhibitor; assay type: ADME, Canis lupus familiaris; details: 0.5 h
Procedure, shortened: (§4)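 Chemical inhibition: selective P450 inhibitors (furafylline, sulfaphenazole, ketoconazole) added to liver microsome incubations in 100 mM potassium phosphate pH 7.4 with NADPH-generating system at 37°C. Hydroxylated metabolite formation quantified by UFLC at 294 nm against standards. Mean ± S.D. of three experiments in duplicate.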

[11] = Drug metabolism in cynomolgus monkey liver microsomes assessed as 1alpha-hydroxylcinobufagin formation at 100 uM at 37 degC after 30 mins by UFLC-ESI-MS analysis in presence of 10 uM furafylline CYP1A2 inhibitor; assay type: ADME, Macaca fascicularis; details: 0.5 h; procedure, shortened: as §4
[12] = Drug metabolism in Swiss-Hauschka (ICR) mouse liver microsomes assessed as 1alpha-hydroxylcinobufagin formation at 100 uM at 37 degC after 30 mins by UFLC-ESI-MS analysis in presence of 1 uM ketoconazole CYP3A4 inhibitor; assay type: ADME; details: 0.5 h; procedure, shortened: as §4
Liver microsome [13] = assay: Drug metabolism in beagle dog liver microsomes assessed as 1alpha-hydroxylcinobufagin formation at 100 uM at 37 degC after 30 mins by UFLC-ESI-MS analysis in presence of 1 uM ketoconazole CYP3A4 inhibitor; assay type: ADME, Canis lupus familiaris; details: 0.5 h; procedure, shortened: as §4
Liver microsome [14] = assay: Drug metabolism in beagle dog liver microsomes assessed as 1alpha-hydroxylcinobufagin formation at 100 uM at 37 degC after 30 mins by UFLC-ESI-MS analysis; assay type: ADME, Canis lupus familiaris; details: 0.5 h, read-out: Km(app); procedure, shortened: as §1
[15] = Drug metabolism in Colony-bred Chinese Bama minipig liver microsomes assessed as 5beta-hydroxylcinobufaginn formation per mg of protein at 100 uM at 37 degC after 30 mins by UFLC-ESI-MS analysis; assay type: ADME, Sus scrofa; details: pig, 0.5 h; procedure, shortened: as §1
Liver microsome [16] = assay: Drug metabolism in human liver microsomes assessed as 5beta-hydroxylcinobufaginn formation at 100 uM […] by UFLC-ESI-MS analysis; assay type: ADME; details: 0.5 h, read-out: Km(app)
[17] = Drug metabolism in cynomolgus monkey liver microsomes assessed as 5beta-hydroxylcinobufaginn formation at 100 uM […] by UFLC-ESI-MS analysis; assay type: ADME, Macaca fascicularis; details: 0.5 h, read-out: Km(app)
[18] = Drug metabolism in Colony-bred Chinese Bama minipig liver microsomes assessed as 5beta-hydroxylcinobufaginn formation at 100 uM at 37 degC after 30 mins by UFLC-ESI-MS analysis; assay type: ADME, Sus scrofa; details: pig, 0.5 h, read-out: Km(app); procedure, shortened: as §1
[19] = Drug metabolism in cynomolgus monkey liver microsomes assessed as 1alpha-hydroxylcinobufagin formation at 100 uM at 37 degC after 30 mins by UFLC-ESI-MS analysis in presence of 1 uM ketoconazole CYP3A4 inhibitor; assay type: ADME, Macaca fascicularis; details: 0.5 h; procedure, shortened: as §4
[20] = Drug metabolism in Colony-bred Chinese Bama minipig liver microsomes assessed as 1alpha-hydroxylcinobufagin formation per mg of protein at 100 uM at 37 degC after 30 mins by UFLC-ESI-MS analysis; assay type: ADME, Sus scrofa; details: pig, 0.5 h; procedure, shortened: as §1
Liver microsome [21] = assay: Drug metabolism in human liver microsomes assessed as 5beta-hydroxylcinobufagin formation at 100 uM at 37 degC after 30 mins by UFLC-ESI-MS analysis in presence of 10 uM quinidine CYP2D6 inhibitor; assay type: ADME; details: 0.5 h; procedure, shortened: as §3
Liver microsome [22] = assay: Drug metabolism in human liver microsomes assessed as 5beta-hydroxylcinobufagin formation at 100 uM at 37 degC after 30 mins […] in presence of 50 uM clomethiazole CYP2E1 inhibitor; assay type: ADME; details: 0.5 h
[23] = Drug metabolism in Swiss-Hauschka (ICR) mouse liver microsomes assessed as 1alpha-hydroxylcinobufagin formation at 100 uM at 37 degC after 30 mins by UFLC-ESI-MS analysis in presence of 10 uM furafylline CYP1A2 inhibitor; assay type: ADME; details: 0.5 h; procedure, shortened: as §4
[24] = Drug metabolism in cynomolgus monkey liver microsomes assessed as 1alpha-hydroxylcinobufagin formation at 100 uM at 37 degC after 30 mins by UFLC-ESI-MS analysis; assay type: ADME, Macaca fascicularis; details: 0.5 h, read-out: Km(app); procedure, shortened: as §1
[25] = Ratio of Vmax/Km in Colony-bred Chinese Bama minipig liver microsomes assessed as 5beta-hydroxylcinobufaginn formation at 100 uM […] by UFLC-ESI-MS analysis; assay type: ADME, Sus scrofa; details: pig, 0.5 h

## CC(=O)O[C@H]1[C@H]2O[C@]23[C@@H]2CC[C@@H]4C[C@@H](O)CC[C@]4(C)[C@H]2CC[C@]3(C)[C@H]1c1ccc(=O)oc1 [CINOBUFAGIN]
Liver microsome [1]
  Drug metabolism: metabolite_detected
Liver microsome [2]
  Drug metabolism: metabolite_detected
Liver microsome [3]
  Drug metabolism: metabolite_detected
Liver microsome [4]
  Drug metabolism: metabolite_not_detected
Liver microsome [5]
  Drug metabolism: metabolite_detected
Liver microsome [6]
  Drug metabolism: metabolite_detected
Liver microsome [7]
  Drug metabolism: metabolite_detected
Liver microsome [8]
  Drug metabolism: metabolite_detected
Liver microsome [9]
  Drug metabolism: metabolite_detected
Liver microsome [10]
  Drug metabolism: metabolite_detected
[11]
  Drug metabolism: metabolite_detected
[12]
  Drug metabolism: metabolite_not_detected
Liver microsome [13]
  Drug metabolism: metabolite_not_detected
Liver microsome [14]
  Km: 3.3 µM
[15]
  Vmax: 0.65 nmol/min/mg
Liver microsome [16]
  Km: 20.4 µM
[17]
  Km: 8.5 µM
[18]
  Km: 11.9 µM
[19]
  Drug metabolism: metabolite_not_detected
[20]
  Vmax: 0.25 nmol/min/mg
Liver microsome [21]
  Drug metabolism: metabolite_detected
Liver microsome [22]
  Drug metabolism: metabolite_detected
[23]
  Drug metabolism: metabolite_detected
[24]
  Km: 34.2 µM
[25]
  Vmax/Km: 54.6 µL/min/mg
